Each structure is given as a SMILES string. Active and inactive are the calls of the source. No rule for the calls is given here.

The target of this test is Muscarinic acetylcholine receptor M3 (Rattus norvegicus) (UniProt P08483). The experiment in a line: M3 receptor potentiation by M5-directed compounds, selectivity assay for M5 PAM discovery project, CHO cells, rat M3, calcium flux (AID 651931). Put shortly:
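Test system: Fluo-4-loaded stable M3 CHO-K1 cells; Buffer or medium: HBSS, pH 7.4, plus 2.5 mM probenecid and 20 mM HEPES; Reagent: acetylcholine, EC20; Compound: 0.3% final DMSO; Schedule: 1.5 min compound pre-incubation, 50 s ACh exposure, 25 °C read; Technique: Fluo-4 calcium flux; Read-out: % of maximal ACh response.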

Muscarinic acetylcholine receptor M3 (Rattus norvegicus), sequence (P08483 whole entry, looked up): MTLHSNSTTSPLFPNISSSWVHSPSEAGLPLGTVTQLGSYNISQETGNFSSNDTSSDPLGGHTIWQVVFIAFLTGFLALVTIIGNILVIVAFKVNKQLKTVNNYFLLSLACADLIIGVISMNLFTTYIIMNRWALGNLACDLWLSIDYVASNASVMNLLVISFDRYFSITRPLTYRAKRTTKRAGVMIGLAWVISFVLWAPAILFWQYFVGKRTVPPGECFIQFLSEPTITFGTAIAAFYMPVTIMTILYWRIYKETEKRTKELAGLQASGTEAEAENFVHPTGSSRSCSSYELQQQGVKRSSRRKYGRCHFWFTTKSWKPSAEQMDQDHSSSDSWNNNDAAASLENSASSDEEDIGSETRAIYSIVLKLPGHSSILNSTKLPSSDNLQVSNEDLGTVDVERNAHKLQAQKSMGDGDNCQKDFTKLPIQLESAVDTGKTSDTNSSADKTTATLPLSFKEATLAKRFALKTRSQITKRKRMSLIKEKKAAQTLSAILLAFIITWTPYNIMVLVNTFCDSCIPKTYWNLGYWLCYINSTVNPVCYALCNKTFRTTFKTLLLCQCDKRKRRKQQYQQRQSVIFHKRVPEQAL

As for `O=C1C(=O)N(CCOc2ccccc2)c2ccc(OC(F)(F)F)cc21`, the result was inactive.

The values are drawn from PubChem BioAssay AID651931 (Vanderbilt Specialized Chemistry Center, 2012).
